Reference: publication PMC4832855 (Cancer Science, 2016)

Tests used:
IR = IR (Homo sapiens, UniProt P06213); assay: Kinase inhibition profiling at 100 nmol/L; format: biochemical; conditions: read-out: Inhibition at 100 nmol/L
TrkA = TrkA (Homo sapiens, UniProt P04629); assay: Kinase inhibition profiling at 100 nmol/L; format: biochemical
Src = Src (Homo sapiens, UniProt P12931); assay: Kinase inhibition profiling at 100 nmol/L; format: biochemical; conditions: read-out: Inhibition at 100 nmol/L
Lck = Lck (Homo sapiens, UniProt P06239); assay: Kinase inhibition profiling at 100 nmol/L; format: biochemical; conditions: read-out: Inhibition at 100 nmol/L
Lck, sequence (P06239 whole entry): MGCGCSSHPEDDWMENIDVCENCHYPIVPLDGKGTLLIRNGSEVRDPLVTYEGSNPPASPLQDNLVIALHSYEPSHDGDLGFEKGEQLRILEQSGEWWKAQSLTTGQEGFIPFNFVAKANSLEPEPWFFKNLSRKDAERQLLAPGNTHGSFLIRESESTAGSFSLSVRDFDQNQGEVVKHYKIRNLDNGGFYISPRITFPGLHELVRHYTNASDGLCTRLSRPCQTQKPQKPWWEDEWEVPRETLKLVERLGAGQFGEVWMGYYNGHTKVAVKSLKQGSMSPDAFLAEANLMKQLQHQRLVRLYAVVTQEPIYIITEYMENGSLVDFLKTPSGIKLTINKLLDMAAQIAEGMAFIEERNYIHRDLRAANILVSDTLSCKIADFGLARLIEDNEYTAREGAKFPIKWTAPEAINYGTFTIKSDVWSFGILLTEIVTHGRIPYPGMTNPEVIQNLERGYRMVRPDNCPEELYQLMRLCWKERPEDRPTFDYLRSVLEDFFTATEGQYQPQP

focal adhesion kinase = focal adhesion kinase (Homo sapiens, UniProt Q05397); assay: Kinase inhibition profiling at 100 nmol/L; format: biochemical; conditions: read-out: Inhibition at 100 nmol/L
focal adhesion kinase, sequence (Q05397 whole entry): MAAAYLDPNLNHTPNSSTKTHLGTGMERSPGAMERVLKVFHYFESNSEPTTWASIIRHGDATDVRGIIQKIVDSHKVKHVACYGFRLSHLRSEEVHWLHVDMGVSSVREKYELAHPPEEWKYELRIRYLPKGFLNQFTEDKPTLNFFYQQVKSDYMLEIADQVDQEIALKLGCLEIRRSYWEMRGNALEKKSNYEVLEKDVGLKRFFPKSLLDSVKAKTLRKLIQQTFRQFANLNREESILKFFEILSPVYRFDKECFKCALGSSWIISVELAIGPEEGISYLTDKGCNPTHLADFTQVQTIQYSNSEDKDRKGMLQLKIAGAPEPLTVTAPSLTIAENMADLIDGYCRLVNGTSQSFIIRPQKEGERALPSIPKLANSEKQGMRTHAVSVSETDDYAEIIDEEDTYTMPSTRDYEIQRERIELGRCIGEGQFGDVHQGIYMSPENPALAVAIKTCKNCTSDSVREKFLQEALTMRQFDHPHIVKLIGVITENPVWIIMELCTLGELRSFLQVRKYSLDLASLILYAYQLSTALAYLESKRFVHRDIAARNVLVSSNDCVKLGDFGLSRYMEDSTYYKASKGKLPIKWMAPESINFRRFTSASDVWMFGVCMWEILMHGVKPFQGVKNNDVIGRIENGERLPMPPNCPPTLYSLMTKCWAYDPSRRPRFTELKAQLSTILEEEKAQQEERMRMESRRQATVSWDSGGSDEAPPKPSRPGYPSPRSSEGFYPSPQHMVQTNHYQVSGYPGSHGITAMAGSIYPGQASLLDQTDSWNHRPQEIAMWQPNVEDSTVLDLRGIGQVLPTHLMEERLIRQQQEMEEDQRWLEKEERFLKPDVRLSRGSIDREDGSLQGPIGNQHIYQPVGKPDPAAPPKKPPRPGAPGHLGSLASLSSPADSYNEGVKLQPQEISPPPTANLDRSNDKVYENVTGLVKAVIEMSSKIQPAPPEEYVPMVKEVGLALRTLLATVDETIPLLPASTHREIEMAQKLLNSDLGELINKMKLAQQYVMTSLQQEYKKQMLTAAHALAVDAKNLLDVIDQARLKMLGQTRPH

[1] = biological target: fms‐like tyrosine kinase‐1 (Homo sapiens, UniProt P17948); assay: Kinase inhibition profiling at 100 nmol/L; format: biochemical; conditions: read-out: Inhibition at 100 nmol/L
fms‐like tyrosine kinase‐1, sequence (P17948 27-1338): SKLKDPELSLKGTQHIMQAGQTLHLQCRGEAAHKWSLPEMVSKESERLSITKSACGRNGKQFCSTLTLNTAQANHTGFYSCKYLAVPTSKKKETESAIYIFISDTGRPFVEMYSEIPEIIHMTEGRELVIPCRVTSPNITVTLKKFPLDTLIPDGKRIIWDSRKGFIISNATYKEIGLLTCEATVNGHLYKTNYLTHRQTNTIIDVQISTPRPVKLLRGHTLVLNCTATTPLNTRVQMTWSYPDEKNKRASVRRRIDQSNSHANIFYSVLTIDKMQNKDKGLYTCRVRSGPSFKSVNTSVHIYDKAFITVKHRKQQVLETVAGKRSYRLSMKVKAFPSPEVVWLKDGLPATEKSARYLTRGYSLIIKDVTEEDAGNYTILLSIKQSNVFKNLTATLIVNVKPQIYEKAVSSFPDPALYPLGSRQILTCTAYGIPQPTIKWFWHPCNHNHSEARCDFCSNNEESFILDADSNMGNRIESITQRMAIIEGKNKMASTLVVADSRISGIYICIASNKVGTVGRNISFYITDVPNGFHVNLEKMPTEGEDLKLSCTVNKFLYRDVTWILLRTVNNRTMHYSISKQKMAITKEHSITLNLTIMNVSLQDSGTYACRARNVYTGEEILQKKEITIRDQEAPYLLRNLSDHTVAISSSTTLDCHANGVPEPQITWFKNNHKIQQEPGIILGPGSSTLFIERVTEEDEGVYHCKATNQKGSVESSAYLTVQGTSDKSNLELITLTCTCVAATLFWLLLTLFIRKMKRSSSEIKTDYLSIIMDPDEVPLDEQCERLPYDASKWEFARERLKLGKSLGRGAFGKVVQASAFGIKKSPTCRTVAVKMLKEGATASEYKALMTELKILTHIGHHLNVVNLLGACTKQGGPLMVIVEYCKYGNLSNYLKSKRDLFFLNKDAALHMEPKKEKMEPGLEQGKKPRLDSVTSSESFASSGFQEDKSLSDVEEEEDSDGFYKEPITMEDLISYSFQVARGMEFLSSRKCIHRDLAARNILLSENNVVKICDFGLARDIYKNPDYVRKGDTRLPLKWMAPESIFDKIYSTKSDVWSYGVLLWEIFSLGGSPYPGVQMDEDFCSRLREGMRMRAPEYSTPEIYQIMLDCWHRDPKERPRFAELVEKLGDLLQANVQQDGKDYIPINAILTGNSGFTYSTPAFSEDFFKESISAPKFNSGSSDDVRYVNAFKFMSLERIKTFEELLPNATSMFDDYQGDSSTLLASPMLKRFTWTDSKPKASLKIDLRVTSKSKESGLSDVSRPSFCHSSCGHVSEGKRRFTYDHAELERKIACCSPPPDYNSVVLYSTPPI

[2] = test system: human multiple myeloma cell lines (KMS‐12‐BM, LP‐1, NCI‐H929); assay: Anti-proliferative activity; format: cell-based; conditions: 72 h
[3] = test system: HT‐29/GFP human colon cancer cells; assay: Anti-proliferative activity; format: cell-based
[4] = test system: insulin‐induced tyrosine phosphorylation of IR in HT‐29/GFP cells; assay: In vitro signal transduction assay; format: cell-based, human; conditions: 10 nmol/L, 2 hours
Procedure, shortened: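 HT-29/GFP colon cancer cells in culture exposed to test compound, then stimulated with human IGF-1 or human insulin; receptor tyrosine phosphorylation and downstream signalling assessed across a concentration series.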

[5] = test system: HT‐29/GFP human colon cancer cells; assay: Flow cytometric cell cycle analysis; format: cell-based
[6] = test system: HT‐29/GFP colon cancer xenograft; assay: HT-29/GFP xenograft model; format: in vivo, mouse; conditions: 40 mg/kg orally once daily for 14 days, SCID mice
[7] = test system: patients with advanced solid tumors; assay: Phase I first-in-human study: safety, tolerability, DLT, MTD; format: in vivo
Procedure, shortened: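 Open-label 3+3 dose-escalation/de-escalation; oral once-daily dosing under overnight fasting for 28 days, 1-week observation, then continuous; AEs graded by CTCAE v3.0 with attribution; DLTs included grade 3 fasting hyperglycemia, grade 3 non-fasting hyperglycemia >4 h, grade 4 hyperglycemia, grade ≥2 cardiac toxicity, other grade ≥3 non-hematologic events, grade 4 neutropenia >7 days, grade 4 thrombocytopenia.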

[8] = test system: patients with advanced solid tumors; assay: Phase I first-in-human study: pharmacodynamics; format: in vivo
Procedure, shortened: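 Open-label 3+3 dose-escalation/de-escalation study. After a 1-week observation period, the test compound was given orally once daily, continuously, after an overnight fast. On pharmacodynamic sampling days, fasting continued until 2 h post-dose. Plasma glucose and insulin were sampled between days 1 and 29, at pre-dose and at 1, 2 and 24 h post-dose. Only the fasting time points were evaluable.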

[9] = preliminary in vitro and in vivo studies; ref Kyowa Hakko Kirin Co., Tokyo, unpublished data; cited from earlier work
[10] = patients, 37.5 and 50 mg, 1 and 2 h post‐dose

TrkA, sequence (P04629 33-796): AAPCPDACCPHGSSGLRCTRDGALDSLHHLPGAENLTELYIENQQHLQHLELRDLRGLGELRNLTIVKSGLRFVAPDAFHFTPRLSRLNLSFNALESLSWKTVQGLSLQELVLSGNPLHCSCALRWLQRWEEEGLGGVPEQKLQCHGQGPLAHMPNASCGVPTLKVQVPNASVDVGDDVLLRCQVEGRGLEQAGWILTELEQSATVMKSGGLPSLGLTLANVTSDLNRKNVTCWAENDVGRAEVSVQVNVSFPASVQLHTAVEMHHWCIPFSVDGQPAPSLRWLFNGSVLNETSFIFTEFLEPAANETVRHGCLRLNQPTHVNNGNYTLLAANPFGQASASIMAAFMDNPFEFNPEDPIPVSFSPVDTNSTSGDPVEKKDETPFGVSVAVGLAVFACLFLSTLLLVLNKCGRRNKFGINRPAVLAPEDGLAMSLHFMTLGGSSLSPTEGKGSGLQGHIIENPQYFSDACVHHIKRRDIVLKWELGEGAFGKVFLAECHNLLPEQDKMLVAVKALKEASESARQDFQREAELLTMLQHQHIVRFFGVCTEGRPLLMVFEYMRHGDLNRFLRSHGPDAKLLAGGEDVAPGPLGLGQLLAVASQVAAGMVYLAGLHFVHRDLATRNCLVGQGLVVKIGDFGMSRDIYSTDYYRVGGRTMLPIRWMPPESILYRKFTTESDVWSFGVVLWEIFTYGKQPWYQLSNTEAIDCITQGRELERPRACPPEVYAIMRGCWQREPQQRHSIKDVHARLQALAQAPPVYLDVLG
IR, sequence (P06213 28-1382): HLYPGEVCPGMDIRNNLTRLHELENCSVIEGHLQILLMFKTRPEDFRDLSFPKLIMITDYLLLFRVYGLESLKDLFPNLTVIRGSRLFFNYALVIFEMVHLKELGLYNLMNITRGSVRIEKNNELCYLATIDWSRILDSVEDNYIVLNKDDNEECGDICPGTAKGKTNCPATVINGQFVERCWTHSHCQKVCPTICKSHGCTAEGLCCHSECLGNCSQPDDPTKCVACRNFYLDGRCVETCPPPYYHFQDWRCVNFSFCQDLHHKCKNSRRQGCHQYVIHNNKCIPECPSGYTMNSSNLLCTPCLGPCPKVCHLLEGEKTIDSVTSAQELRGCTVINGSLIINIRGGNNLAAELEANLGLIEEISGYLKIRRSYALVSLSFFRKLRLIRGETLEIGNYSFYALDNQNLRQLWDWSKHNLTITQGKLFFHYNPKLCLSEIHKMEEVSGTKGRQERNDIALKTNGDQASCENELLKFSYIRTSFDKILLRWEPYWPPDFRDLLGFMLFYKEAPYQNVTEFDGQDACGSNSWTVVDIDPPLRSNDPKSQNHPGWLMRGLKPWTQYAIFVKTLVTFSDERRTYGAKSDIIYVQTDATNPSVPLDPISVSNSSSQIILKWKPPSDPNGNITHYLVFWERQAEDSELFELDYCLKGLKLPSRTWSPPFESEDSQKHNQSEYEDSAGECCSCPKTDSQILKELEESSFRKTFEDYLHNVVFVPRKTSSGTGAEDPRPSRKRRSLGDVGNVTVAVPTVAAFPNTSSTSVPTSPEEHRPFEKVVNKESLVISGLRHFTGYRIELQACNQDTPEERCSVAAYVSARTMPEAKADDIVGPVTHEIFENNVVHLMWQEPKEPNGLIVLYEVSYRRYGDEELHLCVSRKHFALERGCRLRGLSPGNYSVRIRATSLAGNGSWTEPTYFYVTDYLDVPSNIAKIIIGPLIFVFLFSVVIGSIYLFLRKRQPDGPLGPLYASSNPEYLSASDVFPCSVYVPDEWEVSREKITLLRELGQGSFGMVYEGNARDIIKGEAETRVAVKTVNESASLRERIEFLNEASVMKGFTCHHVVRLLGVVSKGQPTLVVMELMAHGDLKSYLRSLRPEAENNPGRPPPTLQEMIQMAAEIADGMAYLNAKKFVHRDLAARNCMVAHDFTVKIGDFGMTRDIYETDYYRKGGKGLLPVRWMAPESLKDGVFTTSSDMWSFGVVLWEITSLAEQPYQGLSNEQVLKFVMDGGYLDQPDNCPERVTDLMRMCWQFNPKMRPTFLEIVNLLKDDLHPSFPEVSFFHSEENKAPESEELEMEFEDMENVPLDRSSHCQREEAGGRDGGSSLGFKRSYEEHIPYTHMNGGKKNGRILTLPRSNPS

Structure (SMILES): Cc1ccsc1C(=O)Nc1cc(CN2CCN(C(=O)CO)CC2)ccc1/C=C/c1n[nH]c2ccccc12 [KW‐2450]
- inhibition at 0.1 µM (IR): 95.6%
- Inhibition at 100 nmol/L (TrkA; TrkA, 100 nmol/L): 101.1%
- inhibition at 0.1 µM (TrkA; read-out: Inhibition at 100 nmol/L, TrkA, 100 nmol/L): > 90%
- inhibition at 0.1 µM (Src): 53.8%
- inhibition at 0.1 µM (Lck): 33.7%
- inhibition at 0.1 µM (focal adhesion kinase): > 90%
- inhibition at 0.1 µM [1]: > 90%
- GI50 [2]: 11 to 19 nM
- GI50 [3]: 380 nM
- Inhibition of insulin‐induced tyrosine phosphorylation of IR [4]: significant degree of inhibition
- Cell cycle distribution ([5]; higher concentrations of 1200 and 2000 nmol/L): G1 and G2/M phase accumulations
- Cell cycle distribution ([5]; lower concentrations of 120 and 400 nmol/L): G1 phase accumulation
- In vivo growth inhibitory activity [6]: modest in vivo growth inhibitory activity
- Anorexia, treatment‐related, Grade 1–2 ([7]; 37.5 mg/day (n = 7)): 2 (28.6) No. of patients (%)
- Anorexia, treatment‐related, Grade 3 ([7]; 37.5 mg/day (n = 7)): 0 (0.0) No. of patients (%)
- Constipation, treatment‐related, Grade 1–2 ([7]; 37.5 mg/day (n = 7)): 1 (14.3) No. of patients (%)
- Constipation, treatment‐related, Grade 3 ([7]; 37.5 mg/day (n = 7)): 0 (0.0) No. of patients (%)
- Decreased appetite, treatment‐related, Grade 1–2 ([7]; 37.5 mg/day (n = 7)): 0 (0.0) No. of patients (%)
- Decreased appetite, treatment‐related, Grade 3 ([7]; 37.5 mg/day (n = 7)): 0 (0.0) No. of patients (%)
- Diarrhea, treatment‐related, Grade 1–2 ([7]; 37.5 mg/day (n = 7)): 0 (0.0) No. of patients (%)
- Diarrhea, treatment‐related, Grade 3 ([7]; 37.5 mg/day (n = 7)): 0 (0.0) No. of patients (%)
- Dizziness, treatment‐related, Grade 1–2 ([7]; 37.5 mg/day (n = 7)): 1 (14.3) No. of patients (%)
- Dizziness, treatment‐related, Grade 3 ([7]; 37.5 mg/day (n = 7)): 0 (0.0) No. of patients (%)
- Fatigue, treatment‐related, Grade 1–2 ([7]; 37.5 mg/day (n = 7)): 4 (57.1) No. of patients (%)
- Fatigue, treatment‐related, Grade 3 ([7]; 37.5 mg/day (n = 7)): 0 (0.0) No. of patients (%)
- Hyperglycemia, treatment‐related, Grade 1–2 ([7]; 37.5 mg/day (n = 7)): 1 (14.3) No. of patients (%)
- Hyperglycemia, treatment‐related, Grade 3 ([7]; 37.5 mg/day (n = 7)): 0 (0.0) No. of patients (%)
- Mucosal inflammation, treatment‐related, Grade 1–2 ([7]; 37.5 mg/day (n = 7)): 1 (14.3) No. of patients (%)
- Mucosal inflammation, treatment‐related, Grade 3 ([7]; 37.5 mg/day (n = 7)): 0 (0.0) No. of patients (%)
- Nausea, treatment‐related, Grade 1–2 ([7]; 37.5 mg/day (n = 7)): 2 (28.6) No. of patients (%)
- Nausea, treatment‐related, Grade 3 ([7]; 37.5 mg/day (n = 7)): 0 (0.0) No. of patients (%)
- Pain, treatment‐related, Grade 1–2 ([7]; 37.5 mg/day (n = 7)): 0 (0.0) No. of patients (%)
- Pain, treatment‐related, Grade 3 ([7]; 37.5 mg/day (n = 7)): 0 (0.0) No. of patients (%)
- Rash, treatment‐related, Grade 1–2 ([7]; 37.5 mg/day (n = 7)): 1 (14.3) No. of patients (%)
- Rash, treatment‐related, Grade 3 ([7]; 37.5 mg/day (n = 7)): 1 (14.3) No. of patients (%)
- Vomiting, treatment‐related, Grade 1–2 ([7]; 37.5 mg/day (n = 7)): 1 (14.3) No. of patients (%)
- Vomiting, treatment‐related, Grade 3 ([7]; 37.5 mg/day (n = 7)): 0 (0.0) No. of patients (%)
- Patients with dose‐limiting toxicity ([7]; 37.5 mg/day, one of seven patients, grade 3 rash): 14.3%
- Anorexia, treatment‐related, Grade 1–2 ([7]; 50 mg/day (n = 6)): 0 (0.0) No. of patients (%)
- Anorexia, treatment‐related, Grade 3 ([7]; 50 mg/day (n = 6)): 0 (0.0) No. of patients (%)
- Constipation, treatment‐related, Grade 1–2 ([7]; 50 mg/day (n = 6)): 1 (16.7) No. of patients (%)
- Constipation, treatment‐related, Grade 3 ([7]; 50 mg/day (n = 6)): 0 (0.0) No. of patients (%)
- Decreased appetite, treatment‐related, Grade 1–2 ([7]; 50 mg/day (n = 6)): 3 (50.0) No. of patients (%)
- Decreased appetite, treatment‐related, Grade 3 ([7]; 50 mg/day (n = 6)): 0 (0.0) No. of patients (%)
- Diarrhea, treatment‐related, Grade 1–2 ([7]; 50 mg/day (n = 6)): 2 (33.3) No. of patients (%)
- Diarrhea, treatment‐related, Grade 3 ([7]; 50 mg/day (n = 6)): 0 (0.0) No. of patients (%)
- Dizziness, treatment‐related, Grade 1–2 ([7]; 50 mg/day (n = 6)): 2 (33.3) No. of patients (%)
- Dizziness, treatment‐related, Grade 3 ([7]; 50 mg/day (n = 6)): 0 (0.0) No. of patients (%)
- Fatigue, treatment‐related, Grade 1–2 ([7]; 50 mg/day (n = 6)): 4 (66.7) No. of patients (%)
- Fatigue, treatment‐related, Grade 3 ([7]; 50 mg/day (n = 6)): 0 (0.0) No. of patients (%)
- Hyperglycemia, treatment‐related, Grade 1–2 ([7]; 50 mg/day (n = 6)): 2 (33.3) No. of patients (%)
- Hyperglycemia, treatment‐related, Grade 3 ([7]; 50 mg/day (n = 6)): 2 (33.3) No. of patients (%)
- Mucosal inflammation, treatment‐related, Grade 1–2 ([7]; 50 mg/day (n = 6)): 1 (16.7) No. of patients (%)
- Mucosal inflammation, treatment‐related, Grade 3 ([7]; 50 mg/day (n = 6)): 0 (0.0) No. of patients (%)
- Nausea, treatment‐related, Grade 1–2 ([7]; 50 mg/day (n = 6)): 4 (66.7) No. of patients (%)
- Nausea, treatment‐related, Grade 3 ([7]; 50 mg/day (n = 6)): 0 (0.0) No. of patients (%)
- Pain, treatment‐related, Grade 1–2 ([7]; 50 mg/day (n = 6)): 2 (33.3) No. of patients (%)
- Pain, treatment‐related, Grade 3 ([7]; 50 mg/day (n = 6)): 0 (0.0) No. of patients (%)
- Rash, treatment‐related, Grade 1–2 ([7]; 50 mg/day (n = 6)): 0 (0.0) No. of patients (%)
- Rash, treatment‐related, Grade 3 ([7]; 50 mg/day (n = 6)): 0 (0.0) No. of patients (%)
- Vomiting, treatment‐related, Grade 1–2 ([7]; 50 mg/day (n = 6)): 1 (16.7) No. of patients (%)
- Vomiting, treatment‐related, Grade 3 ([7]; 50 mg/day (n = 6)): 0 (0.0) No. of patients (%)
- Patients with dose‐limiting toxicity ([7]; 50 mg/day, two of six patients, grade 3 non‐fasting hyperglycemia): 33.3%
- Anorexia, treatment‐related, Grade 1–2 ([7]; Total (n = 13)): 2 (15.4) No. of patients (%)
- Anorexia, treatment‐related, Grade 3 ([7]; Total (n = 13)): 0 (0.0) No. of patients (%)
- Constipation, treatment‐related, Grade 1–2 ([7]; Total (n = 13)): 2 (15.4) No. of patients (%)
- Constipation, treatment‐related, Grade 3 ([7]; Total (n = 13)): 0 (0.0) No. of patients (%)
- Decreased appetite, treatment‐related, Grade 1–2 ([7]; Total (n = 13)): 3 (23.1) No. of patients (%)
- Decreased appetite, treatment‐related, Grade 3 ([7]; Total (n = 13)): 0 (0.0) No. of patients (%)
- Diarrhea, treatment‐related, Grade 1–2 ([7]; Total (n = 13)): 2 (15.4) No. of patients (%)
- Diarrhea, treatment‐related, Grade 3 ([7]; Total (n = 13)): 0 (0.0) No. of patients (%)
- Dizziness, treatment‐related, Grade 1–2 ([7]; Total (n = 13)): 3 (23.1) No. of patients (%)
- Dizziness, treatment‐related, Grade 3 ([7]; Total (n = 13)): 0 (0.0) No. of patients (%)
- Fatigue, treatment‐related, Grade 1–2 ([7]; Total (n = 13)): 8 (61.5) No. of patients (%)
- Fatigue, treatment‐related, Grade 3 ([7]; Total (n = 13)): 0 (0.0) No. of patients (%)
- Hyperglycemia, treatment‐related, Grade 1–2 ([7]; Total (n = 13)): 3 (23.1) No. of patients (%)
- Hyperglycemia, treatment‐related, Grade 3 ([7]; Total (n = 13)): 2 (15.4) No. of patients (%)
- Mucosal inflammation, treatment‐related, Grade 1–2 ([7]; Total (n = 13)): 2 (15.4) No. of patients (%)
- Mucosal inflammation, treatment‐related, Grade 3 ([7]; Total (n = 13)): 0 (0.0) No. of patients (%)
- Nausea, treatment‐related, Grade 1–2 ([7]; Total (n = 13)): 6 (46.2) No. of patients (%)
- Nausea, treatment‐related, Grade 3 ([7]; Total (n = 13)): 0 (0.0) No. of patients (%)
- Pain, treatment‐related, Grade 1–2 ([7]; Total (n = 13)): 2 (15.4) No. of patients (%)
- Pain, treatment‐related, Grade 3 ([7]; Total (n = 13)): 0 (0.0) No. of patients (%)
- Vomiting, treatment‐related, Grade 1–2 ([7]; Total (n = 13)): 2 (15.4) No. of patients (%)
- Vomiting, treatment‐related, Grade 3 ([7]; Total (n = 13)): 0 (0.0) No. of patients (%)
- Maximum tolerated dose (MTD) ([7]; once daily orally, continuous): 37.5 mg
- Recommended phase II dose (RP2D) ([7]; oral, once daily): 37.5 mg/day
- Patients with insulin values above the upper limit of quantitation (300 μU/mL) ([8]; 37.5‐mg cohort): five
- Patients with insulin values above the upper limit of quantitation (300 μU/mL) ([8]; 50‐mg cohort): three
- Fasting glucose [8, 10]: Elevations in fasting glucose
- Fasting insulin [8, 10]: Elevations
- Antitumor effect in combination with lapatinib and letrozole [9]: synergistic antitumor effects
